The text below walks through data of paper PMC5614685 (Biochemistry and Biophysics Reports, 2017).

Like-named read-outs stand apart in the source and are kept apart here. Bridge positions count the residues as written; N and C are the ends. Ends that are not written are not given here. Peptide text beside a SMILES is read from it.

For data set [1], the target named is T1, ActRIIB-Fc (Homo sapiens, UniProt Q13705).
T1 sequence (Q13705 19-135): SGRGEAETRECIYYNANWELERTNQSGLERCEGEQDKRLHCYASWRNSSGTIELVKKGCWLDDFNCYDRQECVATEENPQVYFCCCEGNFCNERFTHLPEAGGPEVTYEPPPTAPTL
Description: SPR binding assay, ActRIIB-Fc. The method, boiled down:
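ActRIIB-Fc immobilized on a CM5 chip by amine coupling to about 3000 RU in PBS/0.01% P20 at 22 °C. Peptide concentration series injected in PBS/0.01% P20/1% DMSO at 75 μL/min: 60 s contact, up to 60 s dissociation. Double-referenced data globally fitted to a 1:1 model for kon and koff, KD = koff/kon. For fast off-rates, KD from a steady-state 1:1 fit.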

Data set [2] has as its target T2, ActRIIA-Fc (Homo sapiens, UniProt P27037). The data set is described as follows: SPR binding assay, ActRIIA-Fc. The method, boiled down:
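ActRIIA-Fc amine-coupled to a CM5 chip to about 9000 RU in PBS/0.01% P20 at 22 °C. Peptide concentration series run in PBS/0.01% P20/1% DMSO at 75 μL/min: 60 s association, up to 60 s dissociation. Sensorgrams double-referenced and globally fitted to a 1:1 model, KD = koff/kon. For fast off-rates, KD taken from a 1:1 steady-state fit.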

Data set [3] has as its target T1, ActRIIB-Fc. Description: Plate ELISA, ligand binding of ActRIIB-Fc. To be noted: ligand directly coated; HRP anti-human IgG Fc, chemiluminescence.
Data set [4] has as its target T2, ActRIIA-Fc. Description: Plate ELISA, ligand binding of ActRIIA-Fc. The note with it: ligand directly coated; HRP anti-human IgG Fc, chemiluminescence. The method, boiled down: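 Wells coated directly with each ligand overnight at 4 °C, then blocked with 0.5% BSA in PBS for 2 h at room temperature. ActRIIA-Fc added, then washed three times with PBST. Bound Fc protein detected with HRP goat anti-human IgG Fc (5000-fold dilution in 0.5% BSA/PBS) and a chemiluminescence reagent.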

A further data set concerns mice. The note with it: injection to mice; ref Suragani et al. [9]; cited from earlier work.
Data set [5] addresses T3, ActRIIB-Fc (extracellular domain of human ActRIIB, activin receptor type-2B, fused to human IgG-Fc) (human, UniProt Q13705 19-135).
T3 sequence: T1 sequence (Q13705 19-135)
The data set is described as follows: SPR.

In data set [6] the target is ActRIIA-Fc (UniProt P27037). Description: SPR.
Chain of ActRIIA-Fc (UniProt P27037) (P27037 20-135): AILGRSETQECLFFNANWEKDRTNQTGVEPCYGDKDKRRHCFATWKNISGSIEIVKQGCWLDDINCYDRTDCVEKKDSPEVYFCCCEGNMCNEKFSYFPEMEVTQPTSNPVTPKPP
In data set [7] the target is T3, ActRIIB-Fc (extracellular domain of …). The data set is described as follows: SPR. This is another data set of the same source.
The test system of another data set is ActRIIB-Fc/ActRIIA-Fc. The note with it: ref [3]; cited from earlier work.

In turn, `CC(C)C[C@@H]1NC(=O)[C@H]([C@@H](C)O)NC(=O)[C@H](CCCCN)NC(=O)[C@@H]2CCCN2C(=O)[C@H](Cc2c[nH]c3ccccc23)NC(=O)[C@@H](NC(=O)[C@H](CCCCN)NC(=O)[C@H](Cc2ccc(O)cc2)NC(=O)[C@@H](N)Cc2c[nH]cn2)CSSC[C@@H](C(=O)N[C@@H](Cc2c[nH]c3ccccc23)C(=O)N[C@@H](CC(N)=O)C(=O)N[C@@H](Cc2c[nH]cn2)C(=O)O)NC(=O)[C@H](CCCCN)NC(=O)[C@H](Cc2ccccc2)NC1=O` [AR9] (H-HYKCWPKTLFKCWNH-OH; disulfide 4-12) came in with an off-rate (koff) on ActRIIB-Fc [1] of 0.049 s⁻¹. For the same molecule, the equilibrium dissociation constant (Kd) at ActRIIA-Fc [2] was above 100 µM. For “activin A: ActRIIB ligand, purchased from R&D Systems (338-AC)”, the “binding to ActRIIB-Fc (plate ELISA), in words” value (shortened to “binding to ActRIIB-Fc”) with ActRIIB-Fc [3] was “binds to activin A, MSTN, and GDF11 in a concentration-dependent manner”. The “binding to ActRIIA-Fc (plate ELISA), in words” value (shortened to “binding to ActRIIA-Fc”) with ActRIIA-Fc [4] was “binds to activin A and GDF11”.

“MSTN: recombinant mature human MSTN (myostatin), ActRIIB ligand”: the “binding to ActRIIB-Fc” value with ActRIIB-Fc [3] was “binds to activin A, MSTN, and GDF11 in a concentration-dependent manner”. The “binding to ActRIIA-Fc” value with ActRIIA-Fc [4] was “but not MSTN”. On ActRIIB-Fc [1], `CC[C@H](C)[C@@H]1NC(=O)[C@H](CCCNC(=N)N)NC(=O)[C@H](CCCNC(=N)N)NC(=O)[C@H](C(C)C)NC(=O)[C@H](CO)NC(=O)[C@H]([C@@H](C)O)NC(=O)CNC(=O)[C@H](Cc2ccccc2)NC(=O)[C@@H](NC(=O)[C@@H](N)C(C)C)CSSC[C@@H](C(=O)N[C@H](C(=O)O)C(C)C)NC1=O` [AR2mini] (H-VCFGTSVRRICV-OH; disulfide 2-11) returned an off-rate constant (koff) above 0.1 s⁻¹. For “GDF11: growth differentiation factor 11, R&D Systems (1958-GD)”, in the data set with ActRIIB-Fc [3], the “binding to ActRIIB-Fc” value is “binds to activin A, MSTN, and GDF11 in a concentration-dependent manner”. Also, the “binding to ActRIIA-Fc” value in the data set with ActRIIA-Fc [4] was “binds to activin A and GDF11”. In addition, the “anemia, in words” value with mice is on record as “causes anemia”. With `C[C@@H]1NC(=O)[C@H](CCCNC(=N)N)NC(=O)[C@H]([C@@H](C)O)NC(=O)[C@@H](NC(=O)[C@H](CCC(N)=O)NC(=O)[C@H](Cc2ccccc2)NC(=O)[C@@H]2CCCN2)CSSC[C@@H](C(=O)N[C@H](C(=O)N[C@@H](CCCCN)C(=O)N[C@@H](CO)C(=O)O)[C@@H](C)O)NC(=O)[C@H](Cc2ccc(O)cc2)NC(=O)[C@H](Cc2ccc(O)cc2)NC(=O)[C@H](Cc2c[nH]c3ccccc23)NC(=O)CNC(=O)[C@H](CC(=O)O)NC(=O)[C@H](CCCNC(=N)N)NC1=O` [AR8] (H-PFQCTRARDGWYYCTKS-OH; disulfide 4-14), the koff on ActRIIB-Fc [1] was above 0.1 s⁻¹. On to PFQCTRARDGWYYCTKS-OH (disulfide 4-14 (inferred)) [AR8], for which the Kd is 3.6 µM in data set [5] and 18 µM with ActRIIA-Fc [6]. The molecule VCDGTSVPRICV-OH (disulfide 2-11 (inferred)) [AR2mut] registered a Kd in [7] above 100 µM.

B1: BMP9: bone morphogenetic protein 9, R&D Systems (3209-BP) (protein, UniProt Q9UK05 320-429, looked up)
Growth/differentiation factor …: SAGAGSHCQKTSLRVNFEDIGWDSWIIAPKEYEAYECKGGCFFPLADDVTPTKHAIVQTLVHLKFPTKVGKACCVPTKLSPISVLYKDDMGVPTLKYHYEGMSVAECGCR
B1: the “PPI with ActRIIB-Fc/ActRIIA-Fc, in words” value in the data set on ActRIIB-Fc/ActRIIA-Fc was “have been previously reported”. For the molecule VCFGTSVRRICV-OH (disulfide 2-11 (inferred)) [AR2mini], the dissociation constant (Kd) in [7] was determined as 1.8 µM; with ActRIIA-Fc [6] it was 19 µM. In data set [7], HYKCWPKTLFKCWNH-OH (disulfide 4-12 (inferred)) [AR9] came in with an equilibrium dissociation constant (Kd) of 0.86 µM.
